Publication PMC2806602 (The Journal of neuroscience : the official journal of the …, 2009)
Residue numbers refer to the chain shown, from its start. Entries after “also recorded” stand apart in the source; their conditions may differ.

Assays:
GluRδ2^Wt [1] = target: T1, GluRδ2^Wt (Rattus norvegicus, UniProt Q63226); assay: Two-electrode voltage-clamp recordings in Xenopus oocytes expressing GluRδ2^Wt; format: cell-based
T1 sequence (Q63226 24-1007): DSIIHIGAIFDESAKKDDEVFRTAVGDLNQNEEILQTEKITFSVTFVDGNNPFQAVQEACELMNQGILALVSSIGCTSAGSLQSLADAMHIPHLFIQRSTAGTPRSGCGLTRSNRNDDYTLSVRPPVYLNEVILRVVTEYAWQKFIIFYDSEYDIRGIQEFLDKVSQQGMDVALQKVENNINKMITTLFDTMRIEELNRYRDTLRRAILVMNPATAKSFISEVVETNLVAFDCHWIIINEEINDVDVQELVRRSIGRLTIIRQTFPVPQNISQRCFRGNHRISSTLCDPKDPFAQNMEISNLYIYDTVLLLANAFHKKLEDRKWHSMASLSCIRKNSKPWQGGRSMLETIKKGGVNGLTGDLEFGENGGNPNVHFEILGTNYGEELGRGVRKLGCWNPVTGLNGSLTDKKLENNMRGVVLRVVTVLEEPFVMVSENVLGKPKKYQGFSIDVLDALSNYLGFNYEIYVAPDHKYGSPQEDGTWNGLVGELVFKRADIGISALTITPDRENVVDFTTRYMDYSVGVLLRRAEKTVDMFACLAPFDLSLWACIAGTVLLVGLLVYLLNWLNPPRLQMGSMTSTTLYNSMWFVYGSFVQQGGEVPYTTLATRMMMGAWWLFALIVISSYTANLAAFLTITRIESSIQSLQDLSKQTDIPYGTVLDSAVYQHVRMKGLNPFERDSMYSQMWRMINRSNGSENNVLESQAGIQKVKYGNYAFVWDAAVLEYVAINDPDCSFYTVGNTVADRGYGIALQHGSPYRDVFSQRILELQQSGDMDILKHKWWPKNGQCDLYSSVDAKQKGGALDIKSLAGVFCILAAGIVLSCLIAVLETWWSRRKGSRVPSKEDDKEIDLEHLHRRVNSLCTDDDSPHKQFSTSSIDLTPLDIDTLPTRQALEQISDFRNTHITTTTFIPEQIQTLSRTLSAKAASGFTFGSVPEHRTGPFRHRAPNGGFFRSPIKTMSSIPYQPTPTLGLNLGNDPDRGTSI
How it was run: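 Oocytes injected with wild-type receptor cRNA the day after excision and collagenase treatment. Two-electrode voltage clamp at −40 mV and 23°C, 24–72 h post-injection. Bath: 90 mM NaCl, 3 mM KCl, 0.5 mM BaCl2, 10 mM HEPES, pH 7.6. Ba2+ was replaced by 0.5 mM Mg2+, Zn2+, Mn2+, Sr2+ or Ca2+, or Ca2+ was raised stepwise. Choline or NMDG chloride kept osmolarity and Cl− constant. Baseline was current without Ca2+.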

GluRδ2^Lc D742A = target: T2, GluRδ2^Lc D742A (Rattus norvegicus, UniProt Q63226, A654T/D742A); assay: Two-electrode voltage-clamp recordings in Xenopus oocytes, GluRδ2^Lc D742A; format: cell-based; settings: 3 mM Ca^2+; baseline spontaneously active current; ± SEM
T2 sequence (Q63226 24-1007 A654T/D742A): T1 sequence (Q63226 24-1007) with A631T, D719A
How it was run: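 Oocytes expressing the Lc mutant were kept in 25 μM NASP to prevent cytotoxicity. Two-electrode voltage clamp at −40 mV and 23°C, 24–72 h after cRNA injection. Bath: 90 mM NaCl, 3 mM KCl, 0.5 mM BaCl2, 10 mM HEPES, pH 7.6. Choline or NMDG chloride balanced Cl− and osmolarity. Values are fold increase over the Ca2+-free spontaneously active baseline on applying 3 mM Ca2+, given as mean ± SEM over oocytes.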

GluRδ2^Wt [2] = target: T1, GluRδ2^Wt; settings: ref Naur et al., 2007; cited from earlier work

effect of divalent cation on currents at GluRδ2^Wt (GluRδ2^Wt [1]; 0.5 mM Ba^2+ exchanged with 0.5 mM of the divalent cation) | Ca^2+ potentiation (relative to baseline) (GluRδ2^Lc D742A) [fold] | Structure (SMILES) | effect of extracellular Ca^2+ on baseline currents at GluRδ2^Wt (GluRδ2^Wt [1]; increasing concentrations of Ca^2+) | activation of currents at recombinant GluRδ2^Wt by D-serine (GluRδ2^Wt [2])
no changes were observed | 3.5 ± 0.11 | [Ca+2] [Ca^2+, calcium] | insensitive; also recorded: did not induce current | –
– | – | N[C@H](CO)C(=O)O [D-serine] | – | fails to activate currents
